Experimental data: PMC5958747 (Endocrine Connections, 2018)
Marks after values point to notes of the source that are not given here.

How the values were obtained:
[1] = tested on: MNU-induced mammary tumours; test: N-methyl-N-nitrosourea; format: in vivo, female Sprague-Dawley rats; conditions: for increase of mammary tumour number in tumour-bearing rats compared with controls: end of study, significant for glargine only; for number of tumours per rat (tumour multiplicity, all rats): including rats bearing no tumour, 15 U/kg/day s.c. 5 days a week, at 6 weeks of treatment, high-fat diet, MNU, mean ± S.E.M., n = 30 per group
[2] = format: in vivo, female Sprague-Dawley rats; conditions: for Final body weight: after 6 weeks of 15 U/kg s.c. 5 days per week; for Final body weight / Food intake / Body weight increase: mean ± S.E.M., n = 30; for Food intake: average over the treatment period; for Body weight increase: over 6 weeks of treatment; for blood glucose levels before the injection vs control or detemir groups: over the treatment period, n = 30 per group
Summary of the method: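 Female Sprague-Dawley rats on a high-fat diet (40% of calories) from 4 weeks of age were given MNU 485 μmol/kg s.c. 1 week later. Light cycle was shifted to 13:00–01:00 h. At 9 weeks, rats were randomised (n = 30/group) to saline or insulin s.c. at 11:00–12:00 h, 5 days/week, ramped 5→10→15 U/kg. Tail-nick glucometer glucose was taken before and 4 h post-injection three times weekly. Data are mean ± s.e.m., analysed by ANOVA and Waller–Duncan test.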

[3] = format: in vivo, female Sprague-Dawley rats; conditions: 15 U/kg s.c.; for steady plasma concentrations (unit/L) up to: high-fat-fed rats, n = 6, unmetabolised glargine
[4] = tested on: Akt (phospho-Ser473-Akt / total Akt); test: Western blot of phosphorylated and total Akt in mammary tumours; format: in vivo, female Sprague-Dawley rats; conditions: mammary tumours 4 h after last s.c. injection, 15 U/kg
Summary of the method: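 High-fat-fed, MNU-treated female Sprague-Dawley rats received saline or insulin s.c. 5 days/week for 6 weeks. Palpable mammary tumours were collected under ketamine/xylazine/acepromazine anaesthesia 4 h after the last injection, halved, and one half was snap-frozen in liquid nitrogen for Western blotting of phosphorylated and total Akt.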

[5] = ref not given, cited from earlier work

| Substance | increase of mammary tumour number in tumour-bearing rats compared with controls [1] | Final body weight [2] [g] | Food intake [2] [g/day] | Body weight increase [2] | blood glucose levels before the injection vs control or detemir groups [2] | number of tumours per rat (tumour multiplicity, all rats) [1] | steady plasma concentrations (unit/L) up to [3] | ratio of phosphorylated (active) Akt to total Akt vs control group [4] | sustained action after subcutaneous injection in humans ([5]; humans) | sustained action after subcutaneous injection ([5]; species not given, general statement) | peak of glucose-lowering action ([3]; insulin-resistant rats, partial recovery of plasma glucose at 9 h) [h] |
| --- | --- | --- | --- | --- | --- | --- | --- | --- | --- | --- | --- |
| NPH: NPH (unmodified human insulin), purchased from Eli Lilly, Canada | approximately doubled | 346 ± 7 | 21.1 ± 1.4 | 98.7 ± 4.5^a g | slightly higher |  |  |  |  |  |  |
| detemir | approximately doubled | 338 ± 6 | 19.7 ± 0.8 | 80.7 ± 3.9 g |  | 1.4 ± 0.4 | up to 9 h | higher |  |  |  |
| glargine | 2 fold | 343 ± 5 | 21.1 ± 1.2 | 93.8 ± 4.4 g | slightly higher | 1.5 ± 0.4 | up to 9 h | higher | over 20 h | up to 24 h | 1.5 to 4 |
